Assay results taken from ChEMBL document CHEMBL1123658, “1-(2-pyridinyl)piperazine derivatives with antianaphylactic, antibronchospastic, and mast cell stabilizing activities” (J Med Chem, 1987).

How the values were obtained:
[1] = test system: Cavia porcellus; assay: Antibronchospatic activity determined by histamine stimulated bronchospasm inhibition in guinea pigs after(i.v.) administration; format: functional, Bronchiole
Method in brief: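 Guinea pigs, Konzett–Rössler preparation. Bronchospasm was induced with histamine. Compound was given iv (1 mL/kg) 1 min before the agonist, dissolved in saline or saline with slight excess HCl or CH3SO3H (pH 3.5–4). Three doses were tested in duplicate, chosen to give 20–90% inhibition. ID75 was read graphically from log dose–response curves.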

[2] = test system: Rattus norvegicus; assay: Rat PCA Test(50% inhibition of spot areas)in the female albino rats after (ip) administration in 10% aqueous acacia gum; Value ranges from(42-57); format: functional; conditions: read-out: ID50 (the source's name)
Method in brief: (§1)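 Female albino rats (200–250 g) received intradermal ventral injections of rat anti-egg-albumin antiserum; donors were raised with egg albumin im plus H. pertussis ip, and serum was taken at 12 days. 24 h later, compound was given ip in 10% acacia gum (10 mL/kg), 10 rats/group. Challenge 30 min later was iv 0.3% egg albumin plus 1% Evans blue. Blued areas were measured 30 min after challenge.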

[3] = In vivo toxic effect was determined in mouse after intraperitoneal administration with 10% aqueous acacia gum; value ranges from 0.41-0.93; format: toxicity, organism-based; conditions: ip
Method in brief: (§2)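 Female albino mice (20-30 g), 10 animals per dose, dosed intraperitoneally with compound in solution or suspension; compounds tested as salts unless noted. Mortality was recorded over 7 days.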

[4] = In vivo toxic effect was determined in mouse after oral administration with 10% aqueous acacia gum;Value ranges from(1.30-1.80); format: toxicity, organism-based
Method in brief: (§3)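 Female albino mice, 20-30 g. Compound given orally as solution or suspension in 10% aqueous acacia gum, 10 animals per dose. Deaths recorded over 7 days.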

[5] = In vivo toxic effect was determined in mouse after intraperitoneal administration with 10% aqueous acacia gum; value ranges from 0.54-0.99; format: toxicity, organism-based; conditions: ip; method in brief: as §2
[6] = In vivo toxic effect was determined in mouse after oral administration with 10% aqueous acacia gum; value ranges from 0.94-1.65; format: toxicity, organism-based; method in brief: as §3
[7] = test system: Rattus norvegicus; assay: Rat PCA Test(50% inhibition of spot areas)in the female albino rats after (ip) administration in 10% aqueous acacia gum; format: functional; conditions: read-out: ID50 (the source's name); method in brief: as §1
[8] = In vivo toxic effect was determined in mouse after intraperitoneal administration with 10% aqueous acacia gum; value ranges from 1.35-1.82; format: toxicity, organism-based; conditions: ip; method in brief: as §2
[9] = test system: Rattus norvegicus; assay: Rat PCA Test(50% inhibition of spot areas)in the female albino rats after (ip) administration in 10% aqueous acacia gum; value ranges from 78-93; format: functional; conditions: read-out: ID50 (the source's name)
Method in brief: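 Antiserum came from female rats given 1% egg albumin in 0.9% NaCl intramuscularly plus Haemophilus pertussis vaccine (2 × 10^10 organisms) intraperitoneally, and was collected 12 days later. Recipient rats (200-250 g) got it intradermally at a ventral site. After 24 h, groups of 10 received vehicle or compound ip. At 30 min they were challenged iv with 0.3% egg albumin plus 1% Evans blue. Blued skin areas were measured 30 min later.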

[10] = In vivo toxic effect was determined in mouse after intraperitoneal administration with 10% aqueous acacia gum; value ranges from 0.66-1.99; format: toxicity, organism-based; conditions: ip; method in brief: as §2
[11] = In vivo toxic effect was determined in mouse after oral administration with 10% aqueous acacia gum; value ranges from 0.93-1.70; format: toxicity, organism-based; method in brief: as §3
[12] = test system: Rattus norvegicus; assay: Inhibition of mast cell degranulation was assessed in female albino rats at a dose of 32 umol/kg iv; format: functional
[13] = test system: Rattus norvegicus; assay: Rat PCA Test(50% inhibition of spot areas)in the female albino rats after oral administration in 10% aqueous acacia gum; value ranges from 119-331; format: functional; conditions: read-out: ID50 (the source's name)
Method in brief: (§4)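 Female rats (200-250 g) were passively sensitized by ventral intradermal anti-egg-albumin antiserum. This was raised in rats by intramuscular 1% egg albumin plus ip H. pertussis vaccine, with serum taken at 12 days. After 24 h, groups of 10 were dosed orally with compound or vehicle (10 mL/kg). At 60 min, iv challenge used 0.3% egg albumin with 1% Evans blue. Blued areas were measured after 30 min.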

[14] = test system: Rattus norvegicus; assay: Rat PCA Test(50% inhibition of spot areas)in the female albino rats after (ip) administration in 10% aqueous acacia gum; value ranges from 40-122; format: functional; conditions: read-out: ID50 (the source's name); method in brief: as §1
[15] = In vivo toxic effect was determined in mouse after intraperitoneal administration with 10% aqueous acacia gum; value ranges from 0.96-1.77; format: toxicity, organism-based; conditions: ip; method in brief: as §2
[16] = In vivo toxic effect was determined in mouse after oral administration with 10% aqueous acacia gum; value ranges from 1.72-3.90; format: toxicity, organism-based; method in brief: as §3
[17] = test system: Rattus norvegicus; assay: Inhibition of mast cell degranulation was assessed in female albino rats at a dose of 31 umol/kg iv; format: functional
[18] = test system: Rattus norvegicus; assay: Rat PCA Test(50% inhibition of spot areas)in the female albino rats after oral administration in 10% aqueous acacia gum; value ranges from 72-115; format: functional; conditions: read-out: ID50 (the source's name); method in brief: as §4
[19] = test system: Rattus norvegicus; assay: Rat PCA Test(50% inhibition of spot areas)in the female albino rats after (ip) administration in 10% aqueous acacia gum; value ranges from 11-48; format: functional; conditions: read-out: ID50 (the source's name); method in brief: as §1
[20] = In vivo toxic effect was determined in mouse after intraperitoneal administration with 10% aqueous acacia gum; value ranges from 0.92-1.65; format: toxicity, organism-based; conditions: ip; method in brief: as §2
[21] = In vivo toxic effect was determined in mouse after oral administration with 10% aqueous acacia gum; value ranges from 0.92-1.78; format: toxicity, organism-based; method in brief: as §3
[22] = In vivo toxic effect was determined in mouse after intraperitoneal administration with 10% aqueous acacia gum; value ranges from 0.56-0.94; format: toxicity, organism-based; conditions: ip; method in brief: as §2
[23] = In vivo toxicity in mouse after oral administration with 10% aqueous acacia gum; format: organism-based; method in brief: as §3
[24] = test system: Rattus norvegicus; assay: Rat PCA Test(50% inhibition of spot areas)in the female albino rats after oral administration in 10% aqueous acacia gum; format: functional; conditions: read-out: ID50 (the source's name); method in brief: as §4
[25] = In vivo toxic effect was determined in mouse after intraperitoneal administration with 10% aqueous acacia gum; value ranges from 0.94-1.40; format: toxicity, organism-based; conditions: ip; method in brief: as §2
[26] = In vivo toxic effect was determined in mouse after oral administration with 10% aqueous acacia gum value ranges from 1.63-2.93; format: toxicity, organism-based
[27] = test system: Rattus norvegicus; assay: Rat PCA Test(50% inhibition of spot areas)in the female albino rats, using Goose and Blair method by dissolving or suspended the compound in 10% aqueous acacia gum and administered perorally.; Value ranges from (26-199); format: functional; conditions: po, read-out: ID50 (the source's name); method in brief: as §4
[28] = test system: Rattus norvegicus; assay: Rat PCA Test(50% inhibition of spot areas)in the female albino rats after (ip) administration in 10% aqueous acacia gum; value ranges from 35-79; format: functional; conditions: read-out: ID50 (the source's name); method in brief: as §1
[29] = In vivo toxic effect was determined in mouse after intraperitoneal administration with 10% aqueous acacia gum; value ranges from 0.97-2.74; format: toxicity, organism-based; conditions: ip; method in brief: as §2
[30] = In vivo toxic effect was determined in mouse after oral administration with 10% aqueous acacia gum; value ranges from 0.97-1.87; format: toxicity, organism-based; method in brief: as §3
[31] = test system: Rattus norvegicus; assay: Rat PCA Test(50% inhibition of spot areas)in the female albino rats after (ip) administration in 10% aqueous acacia gum; value ranges from 164-246; format: functional; conditions: read-out: ID50 (the source's name); method in brief: as §1
[32] = test system: Mus musculus; assay: In vivo toxic effect was determined in mouse after intraperitoneal administration with 10% aqueous acacia gum; NA means poorly absorbed; format: toxicity, organism-based; conditions: ip; method in brief: as §2

**Q.** What does the source list for `CC(=O)c1ccc(NC(=O)CCN2CCN(c3ccccn3)CC2)cc1.Cl.Cl`?
**A.** ID75 [1]: 0.02 µM/kg; ED50 [2]: 49 µmol/kg; LD50 [3]: 480 µmol/kg; LD50 [4]: 1500 µmol/kg

**Q.** Which ID75 [1] does the source give for `CC(=O)c1cccc(NC(=O)CCN2CCN(c3ccccn3)CC2)c1.Cl.Cl` here?
**A.** 0.2 µM/kg

**Q.** What about the LD50 [5] of the same compound?
**A.** 680 µmol/kg

**Q.** And the LD50 [6]?
**A.** 1110 µmol/kg

**Q.** With `COC(=O)CC(C)N1CCN(c2ccccn2)CC1.O=C(O)/C=C\C(=O)O.O=C(O)/C=C\C(=O)O` (centres undefined) as the compound, how does the ID75 [1] read?
**A.** 2.37 µM/kg

**Q.** And the ED50 [7]?
**A.** > 404 µmol/kg

**Q.** And the LD50 [8]?
**A.** 1350 µmol/kg

**Q.** Which results are given for `Cl.Cl.O=C(CCN1CCN(c2ccccn2)CC1)Nc1c(Cl)cccc1Cl`?
**A.** ID75 [1]: 0.4 µM/kg; ED50 [9]: 85 µmol/kg; LD50 [10]: 800 µmol/kg; LD50 [11]: 1240 µmol/kg

**Q.** With `Cl.Cl.O=C(CCN1CCN(c2ccccn2)CC1)Nc1ccccc1Cl` as the compound, how does the inhibition in vivo at 32 µmol/kg [12] read?
**A.** 0%

**Q.** What about the ED50 [13] of the same compound?
**A.** 199 µmol/kg

**Q.** What about the ED50 [14] of the same compound?
**A.** 70 µmol/kg

**Q.** What about the LD50 [15] of the same compound?
**A.** 1290 µmol/kg

**Q.** What about the LD50 [16] of the same compound?
**A.** 2640 µmol/kg

**Q.** With `Nc1ccc(NC(=O)CCN2CCN(c3ccccn3)CC2)cc1` as the compound, how does the inhibition in vivo at 31 µmol/kg [17] read?
**A.** 84%

**Q.** And the ID75 [1]?
**A.** 0.02 µM/kg

**Q.** What about the ED50 [18] of the same compound?
**A.** 91 µmol/kg

**Q.** What about the ED50 [19] of the same compound?
**A.** 23 µmol/kg

**Q.** And the LD50 [20]?
**A.** 1110 µmol/kg

**Q.** And the LD50 [21]?
**A.** 1290 µmol/kg

**Q.** What does the source list for `Cc1cc(C)c(C)c(NC(=O)CN2CCN(c3ccccn3)CC2)c1C`?
**A.** ID75 [1]: >23.5 µM/kg; ED50 [7]: > 212 µmol/kg; LD50 [22]: 650 µmol/kg

**Q.** With `O=C(CCN1CCN(c2ccccn2)CC1)Nc1ccc(NC(=O)Nc2ccccc2)cc1` as the compound, how does the ID75 [1] read?
**A.** 0.31 µM/kg

**Q.** And the ED50 [7]?
**A.** > 225 µmol/kg

**Q.** And the LD50 [23]?
**A.** > 6700 µmol/kg

**Q.** For `CC(C)Sc1ccc(NC(=O)CCN2CCN(c3ccccn3)CC2)cc1`, which ID75 [1] is on record?
**A.** 0.8 µM/kg

**Q.** And the ED50 [7]?
**A.** > 120 µmol/kg

**Q.** And the ED50 [24]?
**A.** > 221 µmol/kg

**Q.** And the LD50 [25]?
**A.** 1140 µmol/kg

**Q.** And the LD50 [26]?
**A.** 2180 µmol/kg

**Q.** What does the source list for `O=C(CCN1CCN(c2ccccn2)CC1)Nc1ccccc1`?
**A.** inhibition in vivo at 32 µmol/kg [12]: 12%; ED50 [27]: 72 µmol/kg; ED50 [28]: 53 µmol/kg; LD50 [29]: 1160 µmol/kg; LD50 [30]: 1350 µmol/kg

**Q.** With `NC(=O)Nc1ccc(NC(=O)CCN2CCN(c3ccccn3)CC2)cc1` as the compound, how does the ID75 [1] read?
**A.** 0.25 µM/kg

**Q.** And the ED50 [31]?
**A.** 194 µmol/kg

**Q.** What about the ED50 [24] of the same compound?
**A.** > 271 µmol/kg

**Q.** What about the LD50 [23] of the same compound?
**A.** > 8100 µmol/kg

**Q.** Which results are given for `NS(=O)(=O)c1ccc(NC(=O)CCN2CCN(c3ccccn3)CC2)cc1`?
**A.** ID75 [1]: 0.19 µM/kg; ED50 [7]: > 257 µmol/kg; LD50 [23]: > 7700 µmol/kg; LD50 [32]: Not Active
